Hit rate of the full screen: of about 1,300 compounds, about 65 (5%) were called active.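 Rule for the calls: active = growth inhibition reaching a set limit at one or more tested doses; inactive = the rest.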 A selection follows. Potency and affinity values are given separately.
Experiment: growth inhibition of wild-type E. coli, dose response, BW25113 wild type, OD615 (AID 638)
Settings: at 100 µM (top of the series) unless noted
In short: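 Assay system: E. coli BW25113 wild type. Doses: compound concentration series. Timing: 20 h compound exposure, 37 °C. Technique: OD615 absorbance. Medium: LB broth containing kanamycin at 50 µg/mL. Benchmarks: chloramphenicol at 30 µM final as inhibition control. Measure: IC50 from 4-parameter logistic, bounds fixed 0–100%.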

| Structure (SMILES) | growth inhibition |
| --- | --- |
| CCc1c(O)nc(SCC(=O)Nc2ccc(C)cc2)n(C2CCCCC2)c1=O | -10.1% (inactive) |
| CC(C)OCCCNc1ncnc2c1[nH]c1ccc(F)cc12 | 9.62% (inactive) |
| Cc1ccc(NC(=O)c2nnn(-c3cc(C)cc(C)c3)c2N)cc1 | -3.73% (inactive) |
| CC1=CC(C)(C)N2C(=O)C3(SCC(=O)N3c3ccc(O)cc3)c3cc(C)cc1c32 (stereo not given) | 1.81% (inactive) |
| O=C(COn1nnc2ccc(C(F)(F)F)cc21)Nc1nnc(-c2ccccc2)o1 | -3.92% (inactive) |
| Cc1nn(-c2ccccc2)c(C)c1C(=O)Nc1nnc(-c2ccco2)o1 | 9.7% (inactive) |
| c1csc(-c2noc(COc3ccc4c(c3)CCCC4)n2)c1 | 14.2% (inactive) |
| CCOC(=O)Cc1c(C)nc2c(-c3cccc(Br)c3)c[nH]n2c1=O | 7.94% (inactive) |
| CCOC(=O)c1c(-c2cccs2)csc1NC(=O)CN1CC(C)OC(C)C1 (stereo not given) | -7.6% (inactive) |
| Fc1ccc(-n2c(Cc3ccccc3)nnc2SCc2nc(-c3cccs3)no2)cc1 | -13.2% (inactive) |
| O=c1n(Cc2ccccc2)c2cc(Cl)cnc2n1Cc1ccccc1 | 6.2% (inactive) |
| CCCCCn1c(N2CCC(Cc3ccccc3)CC2)nc2c1c(=O)[nH]c(=O)n2C | -11.3% (inactive) |
| O=C(Nc1nnc(-c2cccs2)o1)c1cccc(Oc2ccccc2)c1 | 12.7% (inactive) |
| Nc1nc(CN2CCN(c3cccc(Cl)c3)CC2)nc(N2CCCc3ccccc32)n1 | 4.24% (inactive) |
| N#CC1=C(SCC(=O)c2cc3ccccc3oc2=O)NC(=O)C(C#N)C12CCCC2 (stereo not given) | 14.3% (inactive) |
| COC(=O)c1ccc(NC(=O)CN2CCN(c3cccc(Cl)c3)CC2)cc1 | -2.21% (inactive) |
| N#Cc1cn(CCOc2ccccc2F)c2ccccc12 | -0.93% (inactive) |
| Cc1cccc(NC(=O)c2cc(NC(=O)C3CCCCC3C(=O)O)ccc2N2CCCCC2)c1 (stereo not given) | -4.25% (inactive) |
| Cc1cc(Nc2ccccc2)nc(-c2ccccc2O)n1 | -4.57% (inactive) |
| O=C(CS(=O)(=O)c1ccccc1)Nc1nc(-c2ccccc2)cs1 | 7.34% (inactive) |
| N#Cc1nc(Cc2cccc3ccccc23)oc1NCc1ccc(F)cc1 | 20% (active) |
| Cc1onc(-c2c(F)cccc2Cl)c1C(=O)Nc1nc2c(s1)CCCC2 | -5.05% (inactive) |
| CCc1ccc2[nH]c(=O)c(C(c3nnnn3CCOC)N3CCN(c4ccc(F)cc4)CC3)cc2c1 (stereo not given) | -0.14% (inactive) |
| CCOC(=O)c1cn(CC)c2cc(N3CCOCC3)c(F)cc2c1=O | 4.05% [at 50 µM] (inactive) |
| CC(C)(C)C1CCC2(CC1)C(C#N)=C(SCC(=O)NC1CCCCC1)NC(=O)C2C#N (stereo not given) | 12.2% (inactive) |
| COc1ccccc1N1CCN(Cc2nc(N)nc(Nc3ccc(C)c(Cl)c3)n2)CC1 | 8.69% (inactive) |
| CC(C)COC(=O)NCCOC(=O)Nc1cccc(Cl)c1 | 18.9% (inactive) |
| CC(OC(=O)c1ccccc1NCc1ccco1)C(=O)Nc1ncc(Cl)cc1Cl (stereo not given) | 11.2% (inactive) |

| Structure (SMILES) | growth inhibition |
| --- | --- |
| N#CC1=C(SCC(=O)NC23CC4CC(CC(C4)C2)C3)NC(=O)C(C#N)C12CCCCC2 (stereo not given) | 18.1% (active) |
| c1ccc(-n2nnnc2Oc2cccc3cccnc23)cc1 | 2.63% (inactive) |
| N#Cc1c(NC(=O)c2ccc(Br)o2)n(-c2ccccc2)c2nc3ccccc3nc12 | -13.4% (inactive) |
| O=C(Nc1ccc2nc(-c3cccs3)[nH]c2c1)c1ccco1 | 15% (inactive) |
| CCCCCc1cc(O)c2c(C)cc(=O)oc2c1 | 7.24% (inactive) |
| CC(=Nc1ccc(O)cc1)c1sc2ccccc2c1O | -1.71% (inactive) |
| Cc1ccccc1CSc1nc2n(n1)C(c1cccs1)C1=C(CCCC1=O)N2 (stereo not given) | -14.8% (inactive) |
| CCC(CC)c1nnc(NC(=O)c2c(-c3ccccc3)noc2C)s1 | 9.3% (inactive) |
| CCn1c2ccccc2c2cc(NC(=O)c3ccco3)ccc21 | -3.49% (inactive) |
| Cn1c(=O)c2c(SCc3cccnc3)nc(CC(C)(C)C)nc2n(C)c1=O | 1.92% (inactive) |
| CCOc1ccccc1N1CCN(C(=O)Nc2ccc(F)c(Cl)c2)CC1 | -9.1% (inactive) |
| CCOC(=O)Cc1nnc2c(Nc3ccccc3F)nc3nonc3n12 | -6.59% (inactive) |
| Cc1nc2c(C(=O)NCCC3=CCCCC3)c[nH]n2c(=O)c1Cl | 5.42% (inactive) |
| CC1=C(C(=O)OCC(C)C)C(c2cc3c(cc2Br)OCO3)NC(=O)N1C (stereo not given) | 12.5% (inactive) |
| COC(=O)c1c(NC(=O)CCc2ccc(C)o2)sc(C)c1C | 3.59% (inactive) |
| C=C(C)COc1ccc(-c2n[nH]c(C)c2-c2ccccc2OC)c(O)c1 | 8.4% (inactive) |
| CN1C(=O)C2(OCC(COc3ccc(Cl)cc3)O2)c2ccccc21 (stereo not given) | -7.83% (inactive) |
| CCOC(=O)c1cnc(-n2nc(C)cc2C)nc1NC1CCCCC1 | -4.22% (inactive) |
| COc1ccc(S(=O)(=O)Nc2ccc(S(=O)(=O)N3CCCCC3)cc2)cc1 | -5.18% (inactive) |
| CC(C)(C)C(=O)Cn1c(=N)n(Cc2ccccc2)c2ccccc21 | 1.06% (inactive) |
| CCc1nnc(NC(=O)c2cccc(C(=O)Nc3nnc(CC)s3)n2)s1 | 9.58% (inactive) |
| CCOC(=O)c1cn(CC)c2cc(N3CCSCC3)c(F)cc2c1=O | 10.1% (inactive) |
| COc1ccc(C2c3sc(=O)[nH]c3SC3C4CCC(C4)C23)cc1 (stereo not given) | 0.8% (inactive) |
| CCSc1nnc(NC(=O)c2nc(-c3ccccc3)n(-c3ccccc3)n2)s1 | -4.83% (inactive) |
| Cc1cc(-c2ccco2)c(C#N)c2nc3ccccc3n12 | -4.65% (inactive) |
| Cn1c(=O)n(CCCOc2ccc(Br)cc2)c2ccccc21 | 9.45% (inactive) |
| CCN(CC)c1ccc(C(=O)Nc2cccc(F)c2)cc1 | 0.51% (inactive) |
